Compound activity: PubChem, several laboratories
The full list was thinned out, with hits kept by preference.
Lmaj promast = reduces viability of Leishmania major promastigotes; resazurin fluorescence viability; inhibition, % at 10 µM; 200,000 tested, 9% active;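 note: promastigotes grown with compound for 44 hours at 28 °C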
ABCB1 block = human ABCB1 inhibition, ABCG2 as counter-screen; 190,000 tested, 0.067% active; CCRF-Adr cells, JC-1 efflux, flow cytometry; P08183; inhibition, % at 6.6 µM; AID 1326; in the data active = inhibition above about 40%;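 note: 0% = vehicle and 100% = reference inhibitor; higher value means more JC-1 retained so stronger ABCB1 efflux block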
Avidin fluor = compound fluoresces at 488/530 nm on avidin beads; AID 1775; fluorescence (KMESF) at 10 µM; 220,000 tested, 0.38% active; compound fluorescence 488/530 nm, flow cytometry; stronger effect = higher value; in the data active = fluorescence above about 47
GSH bead fluor = compound fluoresces at 488/530 nm on GSH beads. GSH beads flow cytometry, compound fluorescence 488/530 nm; stronger effect = higher value. fluorescence (KMESF) at 10 µM. 190,000 tested, 0.25% active. AID 1776; in the data active = fluorescence above about 89;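 note: glutathione beads carrying GST-tagged Bcl family fusion proteins plus one bare bead set; values are compound well signal with DMSO vehicle wells as background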
PKD1 kinase inh = inhibitors of human PKD1 kinase | PKD1 kinase fluorescence polarization assay | inhibition, % (concentration not given with the values) | AID 797 | 200,000 tested, 0.056% active
Target sequence (Q15139 whole entry, looked up): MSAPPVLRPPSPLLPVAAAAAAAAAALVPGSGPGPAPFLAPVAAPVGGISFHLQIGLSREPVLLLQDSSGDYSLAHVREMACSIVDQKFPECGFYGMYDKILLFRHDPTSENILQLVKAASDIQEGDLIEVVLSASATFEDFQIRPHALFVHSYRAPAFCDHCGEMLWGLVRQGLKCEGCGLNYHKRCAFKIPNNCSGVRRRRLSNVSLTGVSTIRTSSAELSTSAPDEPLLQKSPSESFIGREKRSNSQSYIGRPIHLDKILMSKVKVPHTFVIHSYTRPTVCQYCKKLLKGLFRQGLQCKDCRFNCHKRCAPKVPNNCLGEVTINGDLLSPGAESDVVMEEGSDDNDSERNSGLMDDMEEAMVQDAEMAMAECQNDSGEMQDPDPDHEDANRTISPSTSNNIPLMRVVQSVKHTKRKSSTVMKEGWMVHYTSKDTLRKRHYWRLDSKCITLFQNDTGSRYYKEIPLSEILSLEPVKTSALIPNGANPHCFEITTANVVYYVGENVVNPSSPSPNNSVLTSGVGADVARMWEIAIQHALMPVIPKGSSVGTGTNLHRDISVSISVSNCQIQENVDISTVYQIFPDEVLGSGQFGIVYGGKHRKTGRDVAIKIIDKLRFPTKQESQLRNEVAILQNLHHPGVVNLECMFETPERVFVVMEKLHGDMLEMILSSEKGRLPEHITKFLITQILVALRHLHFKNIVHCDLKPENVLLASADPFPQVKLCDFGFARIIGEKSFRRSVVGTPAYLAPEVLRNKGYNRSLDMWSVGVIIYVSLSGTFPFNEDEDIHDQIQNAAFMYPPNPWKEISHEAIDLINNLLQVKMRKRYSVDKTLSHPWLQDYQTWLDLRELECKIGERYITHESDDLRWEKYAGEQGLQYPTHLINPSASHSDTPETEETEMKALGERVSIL
ABCG2 block = blocks JC-1 efflux by human ABCG2 transporter. Q9UNQ0. inhibition, % at 6.6 µM. 190,000 tested, 0.1% active. IgMXP3 cells, flow cytometry;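 active = inhibition above 80%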;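 note: 0% = DMSO and 100% = nicardipine control wells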
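Incubation: cells with compound and JC-1, 10 min at 25 °C, rotating, no wash / Test system: IgMXP3 (ABCG2) plus far-red-tagged CCRF-Adr (ABCB1) cells / Compound dosing: one concentration, 6.6 µM final / Also added: JC-1 fluorescent substrate / Evaluation: efflux inhibition in percent versus controls / Detection: flow cytometry, 530 nm JC-1 signal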
Numbers without * were called inactive; . = no result shown. Cut-off read from the data, not from the text of the source, unless noted: active = inhibition above about 50%; inactive = the rest.

SMILES | Lmaj promast | ABCB1 block | Avidin fluor | GSH bead fluor | PKD1 kinase inh | ABCG2 block
O=C(CCn1nc(-c2ccc(Cl)cc2)c2ccccc2c1=O)Nc1cccnc1 | 62* | 1 | 10 | 20 | 4 | 6
COc1ccc(CNC(=O)C2CCC(CNc3nc(=S)[nH]c4ccccc34)CC2)cc1 (centres undefined) | 7 | -1 | 11 | 11 | -8 | 10
Cc1c(CCOC(=O)c2cc([N+](=O)[O-])cc([N+](=O)[O-])c2)sc[n+]1CC(=O)c1ccc(Br)cc1 | 100* | 0 | 10 | 12 | -6 | 7
CC(O)CNCCCOc1ccc(Cl)cc1C(C)(C)C (centres undefined) | 72* | 0 | 2 | 10 | 0 | 0
O=C(Cc1ccc([N+](=O)[O-])cc1)N/N=C/c1ccc([N+](=O)[O-])o1 | 100* | 0 | 12 | 14 | -6 | 9
CCOC(=O)N1CCN(CCC(=O)c2ccc(Cl)cc2)CC1 | 94* | 0 | 10 | 31 | -7 | 1
CCOc1ccc(N2CC(C(=O)Nc3ccccc3N3CCOCC3)CC2=O)cc1 (centres undefined) | 77* | 0 | 4 | 37 | -1 | 1
Cc1[nH]c(=S)c(C#N)c(C)c1CCC#N | . | . | 8 | . | . | .
Cc1c2c(n3c(nc4ccccc43)c1C#N)N(CCN(C)C)CC2 | 11 | 3 | 13 | 15 | 2 | 5
O=C(Nc1cccc(O)c1)c1ccccc1 | 62* | 0 | 10 | 17 | -11 | 3
Cc1nc2ccc(NC(=O)c3ccc(Cl)c(S(=O)(=O)N(C)c4ccccc4)c3)cc2s1 | 100* | 0 | 2 | 12 | 7 | -2
COc1ccccc1Cn1c(-c2ccccc2OC)nc2ccccc21 | 98* | 3 | 15 | 34 | -3 | 14
Cc1ccc2c(c1)c1c(n2C)C(C(N)=O)CCC1 (centres undefined) | -12 | 0 | 5 | 52 | -11 | -1
CCn1cc(C(=O)OCc2ccccc2)c(=O)c2ccc(C)nc21 | 78* | 1 | 11 | 6 | 0 | 2
CCOC(=O)N1CCN(CCC(=O)Nc2ccc(C)cc2)CC1 | -7 | 1 | 37 | 21 | -6 | 2
CC1=C(C(=O)OC(C)C)C(c2cccnc2)C2=C(CC(C)(C)CC2=O)N1 (centres undefined) | 92* | 0 | 8 | 22 | -3 | 0
CCN(C(=O)COc1ncnc2scc(-c3ccc(F)cc3)c12)C1CCS(=O)(=O)C1 (centres undefined) | -1 | 2 | 13 | 40 | 2 | 5
Cc1ccc2c(c1)cc(CN(Cc1ccc3c(c1)OCO3)C(=O)c1ccccc1)c1nnnn12 | 59* | 2 | 36 | 15 | -10 | 4
Cc1ccc(S(=O)(=O)N2CCN(C(C)C(=O)Nc3ccccc3-c3ccccc3)CC2)cc1 (centres undefined) | 94* | 8 | 8 | 5 | 2 | 11
COc1ccc(CCNC(=O)C2CCCN(Cc3nc(-c4ccccc4C)oc3C)C2)cc1OC (centres undefined) | 92* | 0 | 10 | 15 | 1 | -5
CCCCNCCOCCOc1ccc(Cl)cc1Br | 100* | . | 6 | 13 | 0 | .
c1ccc(SCCN2CCc3ccccc3C2)cc1 | 0 | 1 | 5 | 23 | -4 | 11
CC(C)Oc1ccc(C(=O)NC(Cc2c[nH]c3ccccc23)C(=O)NN)cc1 (centres undefined) | . | . | 12 | . | . | .
N#Cc1nc(-c2ccc(OCc3ccccc3Cl)cc2)oc1NCCCn1ccnc1 | 99* | 0 | 7 | 33 | -6 | 1
CC(=O)Nc1ccc(S(=O)(=O)N2CCCc3ccccc32)cc1 | 18 | 0 | 13 | 34 | -5 | 3
SMILES | Lmaj promast | ABCB1 block | Avidin fluor | GSH bead fluor | PKD1 kinase inh | ABCG2 block
Cc1ccc(S(=O)(=O)Oc2cc(N)c3c(n2)CCC3)cc1 | . | . | 7 | . | . | .
CCCCN(C(=O)CSc1cc(C)c2ccccc2n1)c1c(N)n(Cc2ccccc2)c(=O)[nH]c1=O | -2 | 2 | 16 | 12 | 14 | 11
OC(CNC1Cc2ccccc2C1)COc1ccc(Cl)cc1 (centres undefined) | . | . | 8 | . | . | .
CCOC(=O)c1c(-c2ccc(-c3ccccc3)cc2)csc1NC(=O)CCN1CCOCC1 | 98* | 2 | 10 | 11 | -1 | 18
CCOC(=O)c1c(NC(=O)COc2ccccc2)sc2c1CC(C)(C)NC2(C)C | 5 | 4 | 24 | 19 | 5 | 9
CCc1ccc(-n2c(SCc3c(C)noc3C)nnc2-c2ccncc2)cc1 | 72* | 1 | 7 | 12 | 0 | 1
CC(=O)n1cc([C@H]2C=C(C(=O)NCc3ccccc3)O[C@@H](OCCCCO)C2)c2ccccc21 | 7 | 8 | 7 | 19 | 7 | 13
CCc1ccc(N(CC(=O)Nc2nc3ccc(C)cc3s2)S(=O)(=O)c2c(C)noc2C)cc1 | 52* | 0 | 6 | 29 | -8 | -1
Cc1cc(/N=C/C=C2\N(C)c3ccccc3C2(C)C)n(CCC#N)n1 | 101* | 2 | 23 | 29 | -4 | 3
CCN(CC)c1ccc(/C=C2\C(=O)c3ccc(C(=O)O)cc3C2=O)cc1 | -4 | 88* | 13 | 306* | -4 | 135*
CC(=O)c1ccc(NC(=O)CC23CC4CC(C2)CC(n2nnc(C)n2)(C4)C3)cc1 | 10 | 2 | 6 | 18 | -12 | 22
CCOC(=O)/C=C1\SCC(=O)N1CC(=O)NC(c1ccccc1)c1ccccc1 | 77* | 0 | 13 | 5 | 0 | -8
CC1CC(OCC(O)CN2CCN(Cc3ccccc3)CC2)CC(C)(C)C1 (centres undefined) | 93* | 1 | 24 | 19 | -6 | 2
Cc1cccc2cc(CN(C(=S)NCC(C)C)C3CCCC3)c(=O)[nH]c12 | 65* | 1 | 16 | 17 | -5 | -2
C/C(=N\NC(=O)c1cccc(Cl)c1)c1cccc(NC(=O)c2ccco2)c1 | 32 | 0 | 3 | 44 | -9 | 2
COc1cc(/C=C/C(=O)c2c(O)ccc3c(C)cc(=O)oc23)ccc1O | 99* | 0 | 23 | 15 | -6 | 0
COc1ccc([N+](=O)[O-])cc1NC(=O)c1ccco1 | 6 | 1 | 10 | 10 | -10 | 9
Cc1cc2cc(CN(Cc3cccs3)C(=S)NCc3ccco3)c(=O)[nH]c2cc1C | 88* | 0 | 9 | 5 | -6 | -1
COc1cc(NC(=S)N2CCC(C(O)(c3ccccc3)c3ccccc3)CC2)cc(OC)c1 | 6 | 6 | 5 | 16 | 0 | -1
CC(C)CN1CCN(Cc2nc3ccccc3s2)CC1CCO (centres undefined) | 6 | 0 | 13 | 14 | -5 | -1
COc1ccc(CCn2c(C)cc(C(=O)CCl)c2C)cc1OC | 89* | 1 | 20 | 9 | -8 | 13
CC(=O)c1c(C(C)=O)c(C)n(-c2ccc(N)cc2)c1C | 0 | 1 | 20 | 21 | -2 | 3
